ChEMBL document CHEMBL4052815, “Amphiphilic Modulation of Glycosylated Antitumor Ether Lipids Results in a Potent Triamino Scaffold against Epithelial Cancer Cell Lines and BT474 Cancer Stem Cells” (J Med Chem, 2017)
Calls of active or inactive are those of the source. The calls are words filed in the database; no cut-off is given here.

Tests used:
[1] = test system: MDA-MB-231; experiment: Cytotoxicity against human MDA-MB-231 cells assessed as cell viability at 4 to 10 uM after 48 hrs by MTS assay relative to control; format: functional
Procedure, shortened: (§1)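 Cells grown at 37 °C, 5% CO2, with 10% FBS and penicillin/streptomycin: MDA-MB-231, JIMT1 and DU145 in DMEM, PC3 in F12K, BT474 in Hybricare, MiaPaCa2 in DMEM plus 2.5% horse serum. Cells (7500–9000/well) were plated for 24 h, then exposed to 0–20 µM for 48 h. MTS was added for 1–4 h and OD490 read, blank-subtracted, relative to vehicle. CC50 was read from plots; mean ± SD, six independent determinations.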

[2] = test system: BT-549; experiment: Cytotoxicity against human BT549 cells assessed as decrease in cell viability after 48 hrs by MTS assay; format: functional; settings: BT-549, 48 h
[3] = Cytotoxicity against human A2780C/P cells assessed as decrease in cell viability after 48 hrs by MTS assay; format: functional
Procedure, shortened: (§2)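 Exponentially growing cells (7500–9000/well) were seeded for 24 h, then given compound at 0–20 µM for a further 48 h. MTS reagent (20% v/v) was added for 1–4 h and OD490 read. Blanks were cell-free media wells, and viability was expressed relative to vehicle controls. CC50 was read from viability plots; mean ± SD of six independent determinations.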

[4] = test system: U-251; experiment: Cytotoxicity against human U251 cells assessed as cell viability at 4 to 8 uM after 48 hrs by MTS assay relative to control; format: functional; procedure, shortened: as §2
[5] = Cytotoxicity against human A2780C/P cells assessed as cell viability at 4 to 8 uM after 48 hrs by MTS assay relative to control; format: functional; procedure, shortened: as §2
[6] = test system: MDA-MB-468; experiment: Cytotoxicity against human MDA-MB-468 cells assessed as decrease in cell viability at 6 uM after 48 hrs by MTS assay relative to control; format: functional
[7] = test system: Hs-578T; experiment: Cytotoxicity against human Hs 578T cells assessed as decrease in cell viability after 48 hrs by MTS assay; format: functional
[8] = test system: DU-145; experiment: Cytotoxicity against human DU145 cells assessed as cell viability at 4 to 10 uM after 48 hrs by MTS assay relative to control; format: functional; procedure, shortened: as §1
[9] = test system: DU-145; experiment: Cytotoxicity against human DU145 cells assessed as decrease in cell viability after 48 hrs by MTS assay; format: functional; settings: DU-145, 48 h; procedure, shortened: as §1
[10] = test system: DU-145; experiment: Cytotoxicity against human DU145 cells assessed as decrease in cell viability at 2 to 8 uM in presence of pan-caspase inhibitor Q-VD-OPh after 48 hrs by MTS assay; format: functional, cell-based
Procedure, shortened: (§3)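 DU145 or JIMT1 cells seeded for 24 h, then given 40 µM pan-caspase inhibitor along with varying compound concentrations. Incubation continued 48 h, then MTS (20% v/v) for 1–4 h, OD490 read. Values are blank-subtracted and relative to vehicle controls; mean ± SD.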

[11] = test system: BT-549; experiment: Cytotoxicity against human BT549 cells assessed as decrease in cell viability at 6 uM after 48 hrs by MTS assay relative to control; format: functional
[12] = test system: JIMT-1; experiment: Membranolytic activity in human JIMT1 cells at 6 uM after 4 hrs by ethidium homodimer-1 staining-based fluorescence microscopic method; format: functional, cell-based
Procedure, shortened: (§4)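 DU145 and JIMT1 grown in DMEM with 10% FBS and antibiotics, plated 24 h, then given 4–6 µM for 5–6 h (legend: 4 h). Ethidium homodimer-1 was added at 2 µM final, and cells were examined by bright-field and fluorescence microscopy at ×20. Controls: untreated cells, and 0.01% Triton X-100 for 10 min.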

[13] = test system: BT-474; experiment: Cytotoxicity against human BT474 cancer stem cell spheroids assessed as cell viability at 10 uM after 3 days by MTS assay relative to control; settings: BT-474, 72 h
[14] = test system: BT-474; experiment: Induction of disintegration of human BT474 cancer stem cell spheroids at 20 uM after 3 days by microscopic method; format: functional, cell-based
Procedure, shortened: (§5)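 BT474 stem-cell spheroids (ALDH1-sorted, formed over 6 days in Mammocult on ultra-low adhesion plates) exposed to 0, 7.5 or 20 µM for 3 days. Integrity was judged by light microscopy at ×10 against untreated spheroid wells.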

[15] = test system: Hs-578T; experiment: Cytotoxicity against human Hs 578T cells assessed as decrease in cell viability at 6 uM after 48 hrs by MTS assay relative to control; format: functional
[16] = test system: BT-474; experiment: Cytotoxicity against human BT474 cancer stem cell spheroids assessed as cell viability at 20 uM after 3 days by MTS assay relative to control; settings: BT-474, 72 h
[17] = test system: MDA-MB-231; experiment: Cytotoxicity against human MDA-MB-231 cells assessed as decrease in cell viability after 48 hrs by MTS assay; format: functional; settings: MDA-MB-231, 48 h; procedure, shortened: as §1
[18] = test system: JIMT-1; experiment: Induction of morphological changes in human JIMT1 cells at 6 uM after 4 hrs by bright field microscopic method; format: functional, cell-based; procedure, shortened: as §4
[19] = test system: BT-474; experiment: Cytotoxicity against human BT474 cells assessed as decrease in cell viability after 48 hrs by MTS assay; format: functional; settings: BT-474, 48 h; procedure, shortened: as §1
[20] = test system: BT-474; experiment: Cytotoxicity against human BT474 cancer stem cell spheroids assessed as decrease in cell viability at 2 to 10 uM after 3 days by MTS assay
[21] = test system: BT-474; experiment: Induction of disintegration of human BT474 cancer stem cell spheroids at 7.5 uM after 3 days by microscopic method; format: functional, cell-based; procedure, shortened: as §5
[22] = test system: MIA PaCa-2; experiment: Cytotoxicity against human MIAPaCa2 cells assessed as decrease in cell viability after 48 hrs by MTS assay; format: functional; settings: MIA PaCa-2, 48 h; procedure, shortened: as §1
[23] = test system: A2780S; experiment: Cytotoxicity against human A2780S cells assessed as decrease in cell viability after 48 hrs by MTS assay; format: functional; procedure, shortened: as §2
[24] = test system: MIA PaCa-2; experiment: Cytotoxicity against human MIAPaCa2 cells assessed as cell viability at 4 to 10 uM after 48 hrs by MTS assay relative to control; format: functional; procedure, shortened: as §1
[25] = Cytotoxicity against human U87 cells assessed as decrease in cell viability after 48 hrs by MTS assay; format: functional, U-87MG ATCC; settings: U-87 MG; procedure, shortened: as §2
[26] = test system: BT-474; experiment: Cytotoxicity against human BT474 cells assessed as cell viability at 4 to 10 uM after 48 hrs by MTS assay relative to control; format: functional; procedure, shortened: as §1
[27] = test system: A2780S; experiment: Cytotoxicity against human A2780S cells assessed as cell viability at 4 to 8 uM after 48 hrs by MTS assay relative to control; format: functional; procedure, shortened: as §2
[28] = test system: MDA-MB-468; experiment: Cytotoxicity against human MDA-MB-468 cells assessed as decrease in cell viability after 48 hrs by MTS assay; format: functional; settings: MDA-MB-468, 48 h
[29] = test system: JIMT-1; experiment: Cytotoxicity against human JIMT1 cells assessed as decrease in cell viability at 2 to 8 uM in presence of pan-caspase inhibitor Q-VD-OPh after 48 hrs by MTS assay; format: functional, cell-based; procedure, shortened: as §3
[30] = Cytotoxicity against human U87 cells assessed as cell viability at 4 to 8 uM after 48 hrs by MTS assay relative to control; format: functional, U-87MG ATCC; procedure, shortened: as §2
[31] = test system: JIMT-1; experiment: Cytotoxicity against human JIMT1 cells assessed as cell viability at 4 to 10 uM after 48 hrs by MTS assay relative to control; format: functional; procedure, shortened: as §1
[32] = test system: JIMT-1; experiment: Cytotoxicity against human JIMT1 cells assessed as decrease in cell viability after 48 hrs by MTS assay; format: functional; settings: JIMT-1, 48 h; procedure, shortened: as §1
[33] = test system: DU-145; experiment: Induction of morphological changes in human DU145 cells at 6 uM after 4 hrs by bright field microscopic method; format: functional, cell-based; procedure, shortened: as §4
[34] = test system: DU-145; experiment: Membranolytic activity in human DU145 cells at 6 uM after 4 hrs by ethidium homodimer-1 staining-based fluorescence microscopic method; format: functional, cell-based; procedure, shortened: as §4
[35] = Ratio of compound concentration showing <20% hemolysis in ovine erythrocytes to CC50 for human BT474 cells
[36] = test system: MDA-MB-453; experiment: Cytotoxicity against human MDA-MB-453 cells assessed as decrease in cell viability after 48 hrs by MTS assay; format: functional; settings: MDA-MB-453, 48 h
[37] = test system: PC-3; experiment: Cytotoxicity against human PC3 cells assessed as decrease in cell viability after 48 hrs by MTS assay; format: functional; settings: PC-3, 48 h; procedure, shortened: as §1
[38] = test system: MDA-MB-231; experiment: Cytotoxicity against human MDA-MB-231 cells assessed as decrease in cell viability at 6 uM after 48 hrs by MTS assay relative to control; format: functional
[39] = test system: U-251; experiment: Cytotoxicity against human U251 cells assessed as decrease in cell viability after 48 hrs by MTS assay; format: functional; settings: U-251, 48 h; procedure, shortened: as §2
[40] = test system: MDA-MB-453; experiment: Cytotoxicity against human MDA-MB-453 cells assessed as decrease in cell viability at 6 uM after 48 hrs by MTS assay relative to control; format: functional
[41] = test system: PC-3; experiment: Cytotoxicity against human PC3 cells assessed as cell viability at 4 to 10 uM after 48 hrs by MTS assay relative to control; format: functional; procedure, shortened: as §1
[42] = test system: BT-474; experiment: Cytotoxicity against human BT474 cancer stem cell spheroids assessed as decrease in cell viability up to 20 uM after 3 days by MTS assay

`CCCCCCCCCCCCCCCCOC[C@H](CO[C@@H]1O[C@H](CNCCCCCCCCCCCCN)[C@@H](O)[C@H](O)[C@H]1N)OC` showed an Activity [1] of 0%, a CC50 [2] of 2.5 µM and a CC50 [3] of 3.8 µM. For the same compound, the Activity [4] was 0%, the Activity [5] was 0% and the Activity [6] was >95%. For the same compound, the CC50 [7] was 1.8 µM, the Activity [8] was 0% and the CC50 [9] was 3.8 µM. The Activity [10] was “Active”, the Activity [11] was >95% and the Activity [12] was “inactive”. For the same compound, the viability at 10 µM [13] was 2%, the Activity [14] was “Active” and the Activity [15] was >95%. For the same compound, the viability at 20 µM [16] was 0%, the CC50 [17] was 1.5 µM and the Activity [18] was “Active”. For the same compound, the CC50 [19] was 1.6 µM, the Activity [20] was “Active” and the Activity [21] was “Active”. The CC50 [22] was 4 µM, the CC50 [23] was 2.4 µM and the Activity [24] was 0%. It also gave a CC50 [25] of 2.5 µM, an Activity [26] of 0% and an Activity [27] of 0%. The CC50 [28] was 2 µM, the Activity [29] was “Active” and the Activity [30] was 0%. The Activity [31] was 0%, the CC50 [32] was 3.4 µM and the Activity [33] was “Active”. For the same compound, the Activity [34] was “inactive”, the Ratio [35] was 15 and the CC50 [36] was 4 µM. The CC50 [37] was 2 µM, the Activity [38] was >95% and the CC50 [39] was 2.6 µM. The Activity [40] was >95% and the Activity [41] was 0%.

In the case of `CCCCCCCCCCCCCCCCOC[C@H](CO[C@@H]1O[C@H](CN)[C@@H](O)[C@H](O)[C@H]1NCCCN)OC`, the CC50 [9] is reported as 18.5 µM, the Activity [14] is reported as “inactive” and the viability at 20 µM [16] is reported as 0%. For the same compound, the CC50 [17] was 17.5 µM, the CC50 [19] was > 20 µM and the Activity [21] was “Active”. For the same compound, the CC50 [22] was 14.5 µM, the CC50 [32] was 12.5 µM and the CC50 [37] was 14.5 µM.

With `O=C(O)CCCc1ccc(N(CCCl)CCCl)cc1` [CHLORAMBUCIL] the CC50 [9] was > 150 µM, the CC50 [17] was > 150 µM and the CC50 [19] was > 150 µM. The CC50 [22] was > 150 µM, the CC50 [32] was > 150 µM and the CC50 [37] was > 150 µM.

With `CCCCCCCCCCCCCCCCOC[C@@H](COC1O[C@H](CN)[C@@H](O)[C@H](O)[C@H]1N)OC` (stereo partly drawn) the Activity [20] was “Active”.

In the case of `NCCCCCCCCCCCCO[C@@H]1O[C@H](CN)[C@@H](O)[C@H](O)[C@H]1N`, the CC50 [9] is reported as > 20 µM, the Activity [14] is reported as “inactive” and the CC50 [17] is reported as > 20 µM. The CC50 [19] was > 20 µM, the Activity [21] was “inactive” and the CC50 [22] was > 20 µM. For the same compound, the Activity [42] was “inactive”, the CC50 [32] was > 20 µM and the CC50 [37] was > 20 µM.

For `CCCCCCCCCCCCCCN` [TETRADECYLAMINE], the CC50 [9] was 16.5 µM, the Activity [14] was “inactive” and the Activity [21] was “inactive”. The CC50 [22] was 18 µM, the Activity [42] was “inactive” and the CC50 [32] was 27 µM. It also gave a CC50 [37] of 24 µM.
